# Data reported in ChEMBL document CHEMBL5724801, “EUbOPEN Chemogenomics Library - Multiplex” (2024).
# Where “and” joins values, the source holds several entries; their conditions need not be identical. Identical values can stand only once.
# Tested on: Fibroblast
# Experiment: Multiplex assay against human fibroblast
# Format: toxicity, cell-based
# Outline: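 Four dyes were applied at seeding to live cells: Hoechst33342, BioTracker Green Microtubule Cytoskeleton Dye, MitoTracker Red and Annexin V Alexa Fluor 680. Imaging after compound addition used a CQ1 microscope at 37°C and 5% CO2. CellPathfinder machine-learning gating then sorted cells into Hoechst high-intensity objects or normal cells, normal cells into healthy, pyknosed or fragmented nuclei, and pyknosed cells into mitotic or apoptotic, with tubulin, mitochondrial-mass and membrane-permeability phenotypes given as per cents of healthy-nucleus cells.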
# [1] = 12 h, 1 µM, compound concentration 1 uM
# [2] = 12 h, 10 µM, compound concentration 10 uM
# [3] = 24 h, 1 µM, compound concentration 1 uM
# [4] = 24 h, 10 µM, compound concentration 10 uM
# [5] = 48 h, 1 µM, compound concentration 1 uM
# [6] = 48 h, 10 µM, compound concentration 10 uM
smiles,measurement,setting,value
CC(C)CC(=O)Nc1cncc(-c2ccc3[nH]nc(-c4nc5c(-c6cccc(F)c6)cncc5[nH]4)c3c2)c1 [LORECIVIVINT],Population Fragmented Nuclei (%),[1],12.2% and 10.34%
same,Population Healthy Nuclei (%),[1],60.98% and 74.14%
same,Population Hoechst High Intensity Objects (%),[1],0%
same,Population Membrane Permeable-Phenotype (%),[1],6% and 10.08%
same,Population Mitochondria Different-Phenotype (%),[1],10% and 9.3%
same,Population Mitotic Cells (%),[1],95.45% and 62.96%
same,Population Normal (%),[1],100%
same,Population Pyknosed Nuclei (%),[1],26.83% and 15.52%
same,Population Tubulin-Different-Phenotype (%),[1],36% and 44.19%
same,Total Cell Count,[1],164 and 174
same,Population Apoptotic (%),[2],37.84% and 20.2%
same,Population Fragmented Nuclei (%),[2],10.38% and 7.03%
same,Population Healthy Nuclei (%),[2],64.01% and 61.34%
same,Population Hoechst High Intensity Objects (%),[2],0%
same,Population Membrane Permeable-Phenotype (%),[2],14.59% and 9.38%
same,Population Mitochondria Different-Phenotype (%),[2],4.86% and 2.08%
same,Population Mitotic Cells (%),[2],62.16% and 79.8%
same,Population Normal (%),[2],100%
same,Population Pyknosed Nuclei (%),[2],25.61% and 31.63%
same,Population Tubulin-Different-Phenotype (%),[2],37.84% and 36.46%
same,Total Cell Count,[2],289 and 313
same,Population Apoptotic (%),[3],12.9% and 25%
same,Population Fragmented Nuclei (%),[3],14.37% and 8.2%
same,Population Healthy Nuclei (%),[3],67.82% and 80.87%
same,Population Hoechst High Intensity Objects (%),[3],0%
same,Population Membrane Permeable-Phenotype (%),[3],6.78% and 12.84%
same,Population Mitochondria Different-Phenotype (%),[3],5.08% and 2.7%
same,Population Mitotic Cells (%),[3],87.1% and 75%
same,Population Normal (%),[3],100%
same,Population Pyknosed Nuclei (%),[3],17.82% and 10.93%
same,Population Tubulin-Different-Phenotype (%),[3],34.75% and 50.68%
same,Total Cell Count,[3],174 and 183
same,Population Apoptotic (%),[4],40% and 21.83%
same,Population Fragmented Nuclei (%),[4],10% and 5.2%
same,Population Healthy Nuclei (%),[4],49.38% and 59.65%
same,Population Hoechst High Intensity Objects (%),[4],0%
same,Population Membrane Permeable-Phenotype (%),[4],13.29% and 10.37%
same,Population Mitochondria Different-Phenotype (%),[4],2.53% and 0.41%
same,Population Mitotic Cells (%),[4],60% and 78.17%
same,Population Normal (%),[4],100%
same,Population Pyknosed Nuclei (%),[4],40.62% and 35.15%
same,Population Tubulin-Different-Phenotype (%),[4],37.97% and 34.02%
same,Total Cell Count,[4],320 and 404
same,Population Apoptotic (%),[5],16.67% and 32.43%
same,Population Fragmented Nuclei (%),[5],16.43% and 12.15%
same,Population Healthy Nuclei (%),[5],60.39% and 67.4%
same,Population Hoechst High Intensity Objects (%),[5],0%
same,Population Membrane Permeable-Phenotype (%),[5],8% and 13.93%
same,Population Mitochondria Different-Phenotype (%),[5],9.6% and 4.92%
same,Population Mitotic Cells (%),[5],83.33% and 67.57%
same,Population Normal (%),[5],100%
same,Population Pyknosed Nuclei (%),[5],23.19% and 20.44%
same,Population Tubulin-Different-Phenotype (%),[5],32% and 47.54%
same,Total Cell Count,[5],207 and 181
same,Population Apoptotic (%),[6],46.41% and 43.05%
same,Population Fragmented Nuclei (%),[6],10.67% and 7.39%
same,Population Healthy Nuclei (%),[6],33.6% and 33.77%
same,Population Hoechst High Intensity Objects (%),[6],0%
same,Population Membrane Permeable-Phenotype (%),[6],8.73% and 10.16%
same,Population Mitochondria Different-Phenotype (%),[6],5.56% and 1.56%
same,Population Mitotic Cells (%),[6],53.59% and 56.95%
same,Population Normal (%),[6],100%
same,Population Pyknosed Nuclei (%),[6],55.73% and 58.84%
same,Population Tubulin-Different-Phenotype (%),[6],17.46% and 26.56%
same,Total Cell Count,[6],375 and 379
CCNC1(C(N)=O)CCN(c2ncnc3c2nc(-c2ccccc2Cl)n3-c2ccc(Cl)cc2)CC1 [OTENABANT],Population Apoptotic (%),[1],26% and 37%
same,Population Fragmented Nuclei (%),[1],19% and 25%
same,Population Healthy Nuclei (%),[1],63% and 48%
same,Population Hoechst High Intensity Objects (%),[1],6% and 2%
same,Population Membrane Permeable-Phenotype (%),[1],1% and 6%
same,Population Mitochondria Different-Phenotype (%),[1],7% and 10%
same,Population Mitotic Cells (%),[1],73% and 62%
same,Population Normal (%),[1],93% and 97%
same,Population Pyknosed Nuclei (%),[1],17% and 26%
same,Population Tubulin-Different-Phenotype (%),[1],44% and 50%
same,Total Cell Count,[1],161 and 156
same,Population Apoptotic (%),[2],57% and 40%
same,Population Fragmented Nuclei (%),[2],22% and 30%
same,Population Healthy Nuclei (%),[2],64% and 48%
same,Population Hoechst High Intensity Objects (%),[2],4% and 3%
same,Population Membrane Permeable-Phenotype (%),[2],0% and 12%
same,Population Mitochondria Different-Phenotype (%),[2],16% and 18%
same,Population Mitotic Cells (%),[2],42% and 59%
same,Population Normal (%),[2],95% and 96%
same,Population Pyknosed Nuclei (%),[2],12% and 21%
same,Population Tubulin-Different-Phenotype (%),[2],90% and 87%
same,Total Cell Count,[2],170 and 216
same,Population Apoptotic (%),[3],26% and 34%
same,Population Fragmented Nuclei (%),[3],17% and 27%
same,Population Healthy Nuclei (%),[3],66% and 43%
same,Population Hoechst High Intensity Objects (%),[3],4% and 5%
same,Population Membrane Permeable-Phenotype (%),[3],0% and 9%
same,Population Mitochondria Different-Phenotype (%),[3],8% and 14%
same,Population Mitotic Cells (%),[3],73% and 65%
same,Population Normal (%),[3],95% and 94%
same,Population Pyknosed Nuclei (%),[3],15% and 29%
same,Population Tubulin-Different-Phenotype (%),[3],44% and 57%
same,Total Cell Count,[3],154 and 155
same,Population Apoptotic (%),[4],54%
same,Population Fragmented Nuclei (%),[4],22% and 37%
same,Population Healthy Nuclei (%),[4],64% and 48%
same,Population Hoechst High Intensity Objects (%),[4],2% and 5%
same,Population Membrane Permeable-Phenotype (%),[4],0% and 7%
same,Population Mitochondria Different-Phenotype (%),[4],37% and 30%
same,Population Mitotic Cells (%),[4],45%
same,Population Normal (%),[4],97% and 94%
same,Population Pyknosed Nuclei (%),[4],12% and 13%
same,Population Tubulin-Different-Phenotype (%),[4],96% and 88%
same,Total Cell Count,[4],174 and 235
same,Population Apoptotic (%),[5],68% and 59%
same,Population Fragmented Nuclei (%),[5],18% and 33%
same,Population Healthy Nuclei (%),[5],69% and 42%
same,Population Hoechst High Intensity Objects (%),[5],8% and 5%
same,Population Membrane Permeable-Phenotype (%),[5],0% and 13%
same,Population Mitotic Cells (%),[5],31% and 40%
same,Population Normal (%),[5],91% and 94%
same,Population Pyknosed Nuclei (%),[5],12% and 23%
same,Population Tubulin-Different-Phenotype (%),[5],41% and 72%
same,Total Cell Count,[5],167 and 143
same,Population Apoptotic (%),[6],78% and 61%
same,Population Fragmented Nuclei (%),[6],30% and 46%
same,Population Healthy Nuclei (%),[6],61% and 47%
same,Population Hoechst High Intensity Objects (%),[6],8% and 2%
same,Population Membrane Permeable-Phenotype (%),[6],0% and 7%
same,Population Mitochondria Different-Phenotype (%),[6],49% and 26%
same,Population Mitotic Cells (%),[6],21% and 38%
same,Population Normal (%),[6],91% and 97%
same,Population Pyknosed Nuclei (%),[6],8% and 6%
same,Population Tubulin-Different-Phenotype (%),[6],92% and 89%
same,Total Cell Count,[6],187 and 299
